According to ChEMBL document CHEMBL3352164, “Discovery of N-(2,4-di-tert-butyl-5-hydroxyphenyl)-4-oxo-1,4-dihydroquinoline-3-carboxamide (VX-770, ivacaftor), a potent and orally bioavailable CFTR potentiator” (J Med Chem, 2014):

Key:
[1] = molecular target: Cystic fibrosis transmembrane conductance regulator (Homo sapiens, UniProt P13569, F508DEL); assay: Potentiation of human CFTR F508del mutant expressed in mouse NIH-3T3 cells after 30 mins by fluorescent voltage sensing optical assay; assay type: cell-based, NIH3T3
How it was run: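 NIH-3T3 fibroblasts stably expressing human F508del-CFTR were held 16–24 h at 27 °C to correct misfolding. Cells were washed in NaCl/HEPES bath, pH 7.4, then loaded with voltage-sensing dyes plus compound for 30 min at room temperature. Cl−-free bath with forskolin was added once, and membrane potential change was read by fluorescence. EC50 is mean ± SD of at least three determinations.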

[2] = test system: Cystic fibrosis transmembrane conductance regulator (Homo sapiens), P13569 [F508del]; assay: Potentiation of human CFTR F508del mutant expressed in mouse NIH-3T3 cells at 30 uM after 30 mins by fluorescent voltage sensing optical assay relative to VRT-532; assay type: cell-based; details: NIH3T3
How it was run: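 Same F508del-CFTR NIH-3T3 membrane-potential assay: 27 °C correction for 16–24 h, dye plus compound for 30 min at room temperature, then forskolin in Cl−-free bath. Compounds below 50% activity at 30 μM were not titrated. Their response at 30 μM is given as % of VRT-532.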

[3] = AUC (0 to infinity) in Sprague-Dawley rat at 2.45 mg/kg, iv; assay type: ADME, organism-based; design: time infinity, dose 2.45 mg/kg, route intravenous; details: plasma
How it was run: (§1)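 Male Sprague−Dawley rats, n = 3/group, single iv dose in dimethyl isosorbide/ethanol/PEG400/D5W (10%/15%/35%/40%) at 1 mL/kg. Carotid cannula blood at predose, 5, 15, 30, 45 min and 1, 2, 4, 6, 8, 12, 24, 36, 48 h. Plasma levels by LC/MS/MS (LLOQ 1 ng/mL, linear 1–2500 ng/mL). Noncompartmental analysis of mean profiles using measured doses.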

[4] = Clearance in Sprague-Dawley rat at 2.45 mg/kg, iv; assay type: ADME, organism-based; design: dose 2.45 mg/kg, route intravenous; details: in vivo
How it was run: (§2)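 Animals (n = 3/group; male mouse, Sprague-Dawley rat, beagle dog, cynomolgus monkey) got a single iv dose in dimethyl isosorbide/ethanol/PEG400/D5W (10%/15%/35%/40%) at 1 mL/kg. Heparinized blood was drawn via an indwelling carotid cannula from predose to 48 h. Plasma was assayed by LC/MS/MS (LLOQ 1 ng/mL, linear 1–2500 ng/mL). Parameters came from noncompartmental analysis of mean profiles using measured doses.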

[5] = Half life in Sprague-Dawley rat at 2.45 mg/kg, iv; assay type: ADME, organism-based; design: dose 2.45 mg/kg, route intravenous; details: in vivo; how it was run: as §2
[6] = Volume of distribution at steady state in Sprague-Dawley rat at 2.45 mg/kg, iv; assay type: ADME, organism-based; design: dose 2.45 mg/kg, route intravenous; details: in vivo, read-out: Vdss; how it was run: as §2
[7] = AUC (0 to infinity) in Sprague-Dawley rat at 2.49 mg/kg, iv; assay type: ADME, organism-based; design: time infinity, dose 2.49 mg/kg, route intravenous; details: plasma; how it was run: as §1
[8] = Clearance in Sprague-Dawley rat at 2.49 mg/kg, iv; assay type: ADME, organism-based; design: dose 2.49 mg/kg, route intravenous; details: in vivo; how it was run: as §2
[9] = Half life in Sprague-Dawley rat at 2.49 mg/kg, iv; assay type: ADME, organism-based; design: dose 2.49 mg/kg, route intravenous; details: in vivo; how it was run: as §2
[10] = Volume of distribution at steady state in Sprague-Dawley rat at 2.49 mg/kg, iv; assay type: ADME, organism-based; design: dose 2.49 mg/kg, route intravenous; details: in vivo, read-out: Vdss; how it was run: as §2
[11] = AUC (0 to infinity) in Sprague-Dawley rat at 1.57 mg/kg, iv; assay type: ADME, organism-based; design: time infinity, dose 1.57 mg/kg, route intravenous; details: plasma; how it was run: as §1
[12] = Clearance in Sprague-Dawley rat at 1.57 mg/kg, iv; assay type: ADME, organism-based; design: dose 1.57 mg/kg, route intravenous; details: in vivo; how it was run: as §2
[13] = Half life in Sprague-Dawley rat at 1.57 mg/kg, iv; assay type: ADME, organism-based; design: dose 1.57 mg/kg, route intravenous; details: in vivo; how it was run: as §2
[14] = Volume of distribution at steady state in Sprague-Dawley rat at 1.57 mg/kg, iv; assay type: ADME, organism-based; design: dose 1.57 mg/kg, route intravenous; details: in vivo, read-out: Vdss; how it was run: as §2

Chain of Cystic fibrosis transmembrane conductance regulator (Homo sapiens), P13569 [F508del] (P13569 as listed by the source): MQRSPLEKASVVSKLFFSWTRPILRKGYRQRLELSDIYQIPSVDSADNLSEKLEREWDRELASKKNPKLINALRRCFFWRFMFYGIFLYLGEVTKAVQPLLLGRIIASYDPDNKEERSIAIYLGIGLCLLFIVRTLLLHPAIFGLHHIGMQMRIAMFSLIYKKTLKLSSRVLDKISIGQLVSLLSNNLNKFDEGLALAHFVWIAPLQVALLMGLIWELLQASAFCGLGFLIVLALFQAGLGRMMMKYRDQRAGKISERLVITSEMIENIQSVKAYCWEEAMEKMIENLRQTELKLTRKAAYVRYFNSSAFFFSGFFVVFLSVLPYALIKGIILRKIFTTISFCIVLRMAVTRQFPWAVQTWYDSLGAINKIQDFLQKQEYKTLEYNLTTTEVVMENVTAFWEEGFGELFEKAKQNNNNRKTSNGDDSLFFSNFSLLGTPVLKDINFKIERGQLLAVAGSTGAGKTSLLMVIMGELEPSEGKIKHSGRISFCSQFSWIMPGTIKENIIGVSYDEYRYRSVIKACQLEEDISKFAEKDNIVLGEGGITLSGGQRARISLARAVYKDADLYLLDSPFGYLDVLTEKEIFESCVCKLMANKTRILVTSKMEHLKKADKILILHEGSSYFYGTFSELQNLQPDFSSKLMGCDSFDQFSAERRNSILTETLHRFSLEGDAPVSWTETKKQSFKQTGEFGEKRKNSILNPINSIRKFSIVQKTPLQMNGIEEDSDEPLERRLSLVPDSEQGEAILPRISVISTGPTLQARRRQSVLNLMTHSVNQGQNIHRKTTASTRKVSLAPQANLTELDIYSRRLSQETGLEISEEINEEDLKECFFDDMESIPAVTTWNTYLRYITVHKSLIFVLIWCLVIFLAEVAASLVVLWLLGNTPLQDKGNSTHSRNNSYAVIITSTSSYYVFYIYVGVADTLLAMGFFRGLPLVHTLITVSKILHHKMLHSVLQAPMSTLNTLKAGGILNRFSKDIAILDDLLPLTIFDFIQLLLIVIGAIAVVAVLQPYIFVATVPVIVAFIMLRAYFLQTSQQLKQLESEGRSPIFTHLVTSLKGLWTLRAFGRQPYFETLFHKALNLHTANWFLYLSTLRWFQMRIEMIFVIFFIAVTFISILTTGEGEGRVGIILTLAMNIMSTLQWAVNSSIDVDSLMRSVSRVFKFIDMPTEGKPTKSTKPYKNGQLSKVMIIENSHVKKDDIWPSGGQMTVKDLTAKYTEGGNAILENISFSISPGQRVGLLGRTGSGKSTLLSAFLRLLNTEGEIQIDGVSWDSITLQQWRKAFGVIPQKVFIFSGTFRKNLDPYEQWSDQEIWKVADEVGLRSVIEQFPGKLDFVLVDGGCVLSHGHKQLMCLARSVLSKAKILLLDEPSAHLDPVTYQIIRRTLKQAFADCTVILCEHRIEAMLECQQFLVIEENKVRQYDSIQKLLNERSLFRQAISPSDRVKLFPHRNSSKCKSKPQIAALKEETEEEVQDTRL
Chain of Cystic fibrosis transmembrane conductance regulator (P13569 as listed by the source): as above

Row | SMILES | EC50 [1] [nM] | further results
1 | CC(C)c1ccc(NC(=O)c2c[nH]c3ccccc3c2=O)cc1N | 300 | 
2 | O=c1c(S(=O)(=O)Nc2ccc3cc[nH]c3c2)c[nH]c2ccccc12 |  | Activity [2]: 1%
3 | O=C(Nc1cnc2ccccc2c1O)c1ccc2cc[nH]c2c1 |  | Activity [2]: 8%
4 | O=C(Nc1ccc2ccccc2c1)c1c[nH]c2ccccc2c1=O | 800 | 
5 | O=C(Nc1ccc2cn[nH]c2c1)c1c[nH]c2ccccc2c1=O | 5600 | 
6 | O=c1c(CNc2ccc3cc[nH]c3c2)c[nH]c2ccccc12 |  | Activity [2]: 1%
7 | Cc1ccc(NC(=O)c2c[nH]c3ccccc3c2=O)cc1N | 6000 | 
8 | CC(C)c1ccc(NC(=O)c2c[nH]c3ccccc3c2=O)cc1 | 200 | 
9 | Cn1ccc2ccc(NC(=O)c3c[nH]c4ccccc4c3=O)cc21 | 6400 | 
10 | O=C(Nc1ccc2[nH]ccc2c1)c1c[nH]c2ccccc2c1=O | 6100 | 
11 | O=C(c1cnc2ccccn2c1=O)N(Cc1ccccc1)Cc1ccccc1 |  | Activity [2]: 10%
12 | CC(C)c1ccccc1NC(=O)c1c[nH]c2ccccc2c1=O | 200 | 
13 | CC(C)(C)c1ccc(NC(=O)c2c[nH]c3ccccc3c2=O)cc1S(N)(=O)=O | 5100 | 
14 | O=C(Nc1ccc2c(c1)NCC2)c1c[nH]c2ccccc2c1=O | 400 | 
15 | Cn1cc(C(=O)N(Cc2ccccc2)Cc2ccccc2)c(=O)c2ccccc21 |  | Activity [2]: 37%
16 | CC(C)(C)c1ccc(NC(=O)c2c[nH]c3ccccc3c2=O)cc1CN |  | Activity [2]: 20%

Further lines, with some results ahead:

Row | EC50 [1] [nM] | SMILES | further results
17 | 100 | CC(C)(C)c1ccc(NC(=O)c2c[nH]c3ccccc3c2=O)cc1 | 
18 | 100 | CC(C)(C)c1ccc(NC(=O)c2c[nH]c3ccccc3c2=O)cc1N | 
19 | 9 | CC(C)(C)c1c[nH]c2cc(NC(=O)c3c[nH]c4ccccc4c3=O)ccc12 | AUC(0-inf) [3]: 700 ng·h/mL; clearance [4]: 60.7 mL/min/kg; half-life [5]: 1.3 h; Vd [6]: 4.4 L/kg
20 | 3 | CC(C)(C)c1cc(C(F)(F)F)c(NC(=O)c2c[nH]c3ccccc3c2=O)cc1O | 
21 | 11 | CC(C)(C)c1cc2cc[nH]c2cc1NC(=O)c1c[nH]c2ccccc2c1=O | AUC(0-inf) [7]: 2640 ng·h/mL; clearance [8]: 15.8 mL/min/kg; half-life [9]: 2.9 h; Vd [10]: 3.3 L/kg
22 | 100 | CC(C)(C)c1ccc(NC(=O)c2c[nH]c3ccccc3c2=O)cc1CO | 
23 | 100 | CCc1c[nH]c2cc(NC(=O)c3c[nH]c4ccccc4c3=O)ccc12 | 
24 | 2 | CC(C)(C)c1cc(F)c(NC(=O)c2c[nH]c3ccccc3c2=O)cc1O | AUC(0-inf) [11]: 520 ng·h/mL; clearance [12]: 62.9 mL/min/kg; half-life [13]: 1.1 h; Vd [14]: 2.9 L/kg
